{"data": "Assay results pooled from the literature", "organism": "Plasmodium falciparum", "observed": "parasite growth", "note": "Compare with care: the assays were run in different laboratories."}
{"Compound": "COc1ccc(Nc2ccnc3cc(-c4ccc(S(=O)(=O)N5CCN(C)CC5)cc4)ccc23)cc1", "strain": "D6", "notes": "drug-resistant strain, blood stage", "EC50": "18 nM"}
{"Compound": "COc1ccc(NC(=O)N2CCCCN3[C@H](CN(C)C)[C@H](c4ccc(C#Cc5ccccc5)cc4)[C@@H]3C2)cc1", "strain": "DD2", "notes": "blood stage", "EC50": "13 nM"}
{"Compound": "CCn1cc(-c2nc(C)no2)c(=O)c2cc(F)c(N3CCCC3)cc21", "strain": "3D7", "time": "72 h", "notes": "blood stage", "EC50": "500 nM"}
{"Compound": "COc1ccc(CNc2nc(-c3ccc(C(=O)O)nc3)nc3sc4c(c23)CCCC4)cc1Cl", "strain": "3D7", "time": "72 h", "notes": "blood stage", "EC50": "1590 nM"}
{"Compound": "CN1CCN(S(=O)(=O)c2cccc(-c3ccc4c(Nc5ccc(OCc6cccc(F)c6)c(Cl)c5)ccnc4c3)c2)CC1", "strain": "D6", "notes": "drug-resistant strain, blood stage", "EC50": "10 nM"}
{"Compound": "CCn1cc(-c2nc(C)no2)c(=O)c2cc(F)c(N3CCC(C(C)C)CC3)cc21", "strain": "3D7", "time": "72 h", "notes": "blood stage", "EC50": "41 nM"}
{"Compound": "O=C(Nc1ccc(CNc2ncnc3ccccc23)cc1)c1ccc(Cl)c(F)c1", "strain": "3D7", "time": "72 h", "notes": "blood stage", "EC50": "1510 nM"}
{"Compound": "CC(C)(C)OC(=O)Nc1ccc2c(Nc3ccc(OCc4cccc(F)c4)c(Cl)c3)ccnc2c1", "strain": "D6", "notes": "drug-resistant strain, blood stage", "EC50": "50 nM"}
{"Compound": "CCn1cc(-c2cccnc2)c(=O)c2cc(F)c(N3CCC(C)CC3)cc21", "strain": "3D7", "time": "72 h", "notes": "blood stage", "EC50": "> 10000 nM"}
{"Compound": "Cc1nnc(Nc2ccnc3cc(-c4ccc(S(=O)(=O)N5CCN(C)CC5)cc4)ccc23)nc1C", "strain": "D6", "notes": "drug-resistant strain, blood stage", "EC50": "160 nM"}
{"Compound": "CCCNCC(O)COc1ccccc1C(=O)CCc1ccccc1 (centres unmarked)", "technique": "SYBR Green", "strain": "K1", "notes": "drug-resistant strain, blood stage", "EC50": "920 nM"}
{"Compound": "CCn1cc(C(=O)N2CCOCC2)c(=O)c2cc(F)c(N3CCC(C)CC3)cc21", "strain": "3D7", "time": "72 h", "notes": "blood stage", "EC50": "> 10000 nM"}
{"Compound": "COc1ccc(OCCCO)cc1-c1cn2cc(-c3nnc(NCCCCc4ccccc4)o3)ccc2n1", "strain": "3D7", "time": "72 h", "notes": "blood stage", "EC50": "2980 nM"}
{"Compound": "CCn1cc(-c2nc(C)no2)c(=O)c2cc(F)c(N3CCC(Cc4ccccc4)CC3)cc21", "strain": "3D7", "notes": "blood stage", "EC50": "32.1 nM"}
{"Compound": "COc1ncc(Nc2ccnc3cc(-c4ccc(S(=O)(=O)N5CCN(C)CC5)cc4)ccc23)cn1", "strain": "D6", "notes": "drug-resistant strain, blood stage", "EC50": "50 nM"}
{"Compound": "C[C@H]1[C@@H](O)O[C@@H]2O[C@@]3(C)CC[C@H]4[C@H](C)CC[C@@H]1[C@@]24OO3", "strain": "NF54", "time": "24 h", "notes": "gametocyte", "EC50": "13.8 nM"}
{"Compound": "COc1cc(OC)c(CCNC(=O)c2cn3cc(-c4cc(OCC(=O)O)ccc4OC)nc3s2)c(OC)c1", "strain": "3D7", "time": "72 h", "notes": "blood stage", "EC50": "2230 nM"}
{"Compound": "Cc1cc(Nc2ccnc3cc(-c4ccc(S(=O)(=O)N5CCN(C)CC5)cc4)ccc23)sn1", "strain": "D6", "notes": "drug-resistant strain, blood stage", "EC50": "110 nM"}
{"Compound": "CCn1cc(-c2nc(C)no2)c(=O)c2cc(F)c(N3CCN(C)CC3)cc21", "strain": "3D7", "time": "72 h", "notes": "blood stage", "EC50": "4570 nM"}
{"Compound": "CNS(=O)(=O)c1ccccc1Nc1nc(Nc2cc(OC)c(OC)cc2C)ncc1Br", "strain": "3D7", "time": "72 h", "notes": "blood stage", "EC50": "153 nM"}
